From publication PMC9623233 (Clinical Cancer Research, 2022)

What was measured:
[1] = tested on: high-grade serous ovarian cancer; assay: Antitumor activity: RECIST v1.1 response and time on treatment; type: in vivo, human
[2] = tested on: α-FR–overexpressing preclinical model; assay: Combination of CT900 and PARP inhibition, growth inhibition; type: cell-based; conditions: Supplementary Fig. S3
[3] = ref previous unpublished trial Eudra CT 2009-012933-31; cited from earlier work
[4] = CT900 plasma pharmacokinetics, noncompartmental analysis; type: in vivo, human; conditions: Cycle 1 Day 1; for AUC(0-t) / Cmax / clearance / Tmax / Vd: human, plasma, iv
Procedure, shortened: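 Test compound was given intravenously, weekly (1–6 mg/m2) or every 2 weeks (2–12 mg/m2). Plasma concentration–time data were analysed noncompartmentally for AUClast, AUC∞, AUC0–24, Cmax, Tmax, t1/2, λz, clearance and Vss. Summaries are geometric mean with CV%, arithmetic mean and median.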

C#CCN(c1ccc(C(=O)N[C@@H](CCC(=O)N[C@H](CCC(=O)O)C(=O)O)C(=O)O)cc1)[C@H]1CCc2cc3nc(CO)[nH]c(=O)c3cc21 [CT900, N-[4-[2-propyn-1-yl[(6S)-4,6,7,8-tetrahydro-2-(hydroxymethyl)-4-oxo-3H-cyclopenta [g]quinazolin-6-yl]amino]benzoyl]-l-gamma-glutamyl-D-glutamic acid]
RECIST v1.1 response rate ([1]; 6 mg/m^2/q2Wk, medium and high α-FR, 0/9): 0%
Patients who received treatment for ≥16 weeks ([1]; 12 mg/m^2/q2Wk, medium and high α-FR, 5/25): 20%
RECIST v1.1 response rate ([1]; 12 mg/m^2/q3Wk, medium and high α-FR, 1/5): 20%
Partial responses ([1]; dose escalation cohort, high-grade serous ovarian cancer, 4 of 11): 36.4%
Overall response rate (ORR) ([1]; expansion cohorts, regardless of α-FR status, 14/64): 21.9%
Effect of combination of CT900 and PARP inhibition [2]: synergistic growth inhibition
Median cumulative dose at which pulmonary toxicity occurred [3]: 162 mg/m^2
HL Lambda_z ([4]; 1 mg/m^2 i.v., Geometric Mean, N 3): 6.1 h
HL Lambda_z ([4]; 1 mg/m^2 i.v., Mean, N 3): 6.7 h
HL Lambda_z ([4]; 1 mg/m^2 i.v., Median, N 3): 7.5 h
HL Lambda_z ([4]; 1 mg/m^2 i.v., Range, N 3): 3.2 to 9.4 h
HL Lambda_z ([4]; 2 mg/m^2 i.v., Geometric Mean, N 4): 11.8 h
HL Lambda_z ([4]; 2 mg/m^2 i.v., Mean, N 4): 12.6 h
HL Lambda_z ([4]; 2 mg/m^2 i.v., Median, N 4): 11.3 h
HL Lambda_z ([4]; 2 mg/m^2 i.v., Range, N 4): 7.5 to 20.0 h
HL Lambda_z ([4]; 6 mg/m^2 i.v., Mean, N 1): 19.9 h
HL Lambda_z ([4]; 12 mg/m^2 i.v., Geometric Mean, N 5): 28.1 h
HL Lambda_z ([4]; 12 mg/m^2 i.v., Mean, N 5): 28.7 h
HL Lambda_z ([4]; 12 mg/m^2 i.v., Median, N 5): 26.5 h
HL Lambda_z ([4]; 12 mg/m^2 i.v., Range, N 5): 23.0 to 41.0 h
AUC(0-t) ([4]; 1 mg/m2, AUC0-24, 1 mg/m^2 i.v., Mean, N 3): 1650 ng·h/mL
AUC(0-t) ([4]; 1 mg/m2, AUC0-24, 1 mg/m^2 i.v., Median, N 3): 1620 ng·h/mL
AUC(0-t) ([4]; 1 mg/m2, AUC0-24, 1 mg/m^2 i.v., Range, N 3): 1020 to 2330 ng·h/mL
AUC(0-t) ([4]; 1 mg/m2, AUClast, 1 mg/m^2 i.v., Mean, N 3): 1650 ng·h/mL
AUC(0-t) ([4]; 1 mg/m2, AUClast, 1 mg/m^2 i.v., Median, N 3): 1620 ng·h/mL
AUC(0-t) ([4]; 1 mg/m2, AUClast, 1 mg/m^2 i.v., Range, N 3): 1020 to 2330 ng·h/mL
Cmax ([4]; 1 mg/m2, C max, 1 mg/m^2 i.v., Mean, N 3): 402 ng/mL
Cmax ([4]; 1 mg/m2, C max, 1 mg/m^2 i.v., Median, N 3): 401 ng/mL
Cmax ([4]; 1 mg/m2, C max, 1 mg/m^2 i.v., Range, N 3): 374 to 432 ng/mL
clearance ([4]; 1 mg/m2, Cl, 1 mg/m^2 i.v., Mean, N 3): 20.3 mL/min
clearance ([4]; 1 mg/m2, Cl, 1 mg/m^2 i.v., Median, N 3): 20.8 mL/min
clearance ([4]; 1 mg/m2, Cl, 1 mg/m^2 i.v., Range, N 3): 10.4 to 29.7 mL/min
Tmax ([4]; 1 mg/m2, T max, 1 mg/m^2 i.v., Mean, N 3): 1 h
Tmax ([4]; 1 mg/m2, T max, 1 mg/m^2 i.v., Median, N 3): 1 h
Tmax ([4]; 1 mg/m2, T max, 1 mg/m^2 i.v., Range, N 3): 1 h
Vd ([4]; 1 mg/m2, Vss, 1 mg/m^2 i.v., Mean, N 3): 7.59 L
Vd ([4]; 1 mg/m2, Vss, 1 mg/m^2 i.v., Median, N 3): 6.75 L
Vd ([4]; 1 mg/m2, Vss, 1 mg/m^2 i.v., Range, N 3): 6.71 to 9.32 L
AUC(0-t) ([4]; 2 mg/m2, AUC0-24, 2 mg/m^2 i.v., Mean, N 4): 4890 ng·h/mL
AUC(0-t) ([4]; 2 mg/m2, AUC0-24, 2 mg/m^2 i.v., Median, N 4): 4730 ng·h/mL
AUC(0-t) ([4]; 2 mg/m2, AUC0-24, 2 mg/m^2 i.v., Range, N 4): 2520 to 7590 ng·h/mL
AUC(0-t) ([4]; 2 mg/m2, AUClast, 2 mg/m^2 i.v., Mean, N 4): 6860 ng·h/mL
AUC(0-t) ([4]; 2 mg/m2, AUClast, 2 mg/m^2 i.v., Median, N 4): 6050 ng·h/mL
AUC(0-t) ([4]; 2 mg/m2, AUClast, 2 mg/m^2 i.v., Range, N 4): 2520 to 12800 ng·h/mL
Cmax ([4]; 2 mg/m2, C max, 2 mg/m^2 i.v., Mean, N 4): 746 ng/mL
Cmax ([4]; 2 mg/m2, C max, 2 mg/m^2 i.v., Median, N 4): 759 ng/mL
Cmax ([4]; 2 mg/m2, C max, 2 mg/m^2 i.v., Range, N 4): 613 to 855 ng/mL
clearance ([4]; 2 mg/m2, Cl, 2 mg/m^2 i.v., Mean, N 4): 11.2 mL/min
clearance ([4]; 2 mg/m2, Cl, 2 mg/m^2 i.v., Median, N 4): 8.72 mL/min
clearance ([4]; 2 mg/m2, Cl, 2 mg/m^2 i.v., Range, N 4): 4.07 to 23.4 mL/min
Tmax ([4]; 2 mg/m2, T max, 2 mg/m^2 i.v., Mean, N 4): 0.9 h
Tmax ([4]; 2 mg/m2, T max, 2 mg/m^2 i.v., Median, N 4): 1 h
Tmax ([4]; 2 mg/m2, T max, 2 mg/m^2 i.v., Range, N 4): 0.5 to 1.1 h
Vd ([4]; 2 mg/m2, Vss, 2 mg/m^2 i.v., Mean, N 4): 8.52 L
Vd ([4]; 2 mg/m2, Vss, 2 mg/m^2 i.v., Median, N 4): 7.41 L
Vd ([4]; 2 mg/m2, Vss, 2 mg/m^2 i.v., Range, N 4): 6.53 to 12.7 L
AUC(0-t) ([4]; 6 mg/m2, AUC0-24, 6 mg/m^2 i.v., Mean, N 1): 15100 ng·h/mL
AUC(0-t) ([4]; 6 mg/m2, AUClast, 6 mg/m^2 i.v., Mean, N 1): 25600 ng·h/mL
Cmax ([4]; 6 mg/m2, C max, 6 mg/m^2 i.v., Mean, N 1): 2030 ng/mL
clearance ([4]; 6 mg/m2, Cl, 6 mg/m^2 i.v., Mean, N 1): 7.67 mL/min
Tmax ([4]; 6 mg/m2, T max, 6 mg/m^2 i.v., Mean, N 1): 1 h
Vd ([4]; 6 mg/m2, Vss, 6 mg/m^2 i.v., Mean, N 1): 12 L
AUC(0-t) ([4]; 12 mg/m2, AUC0-24, 12 mg/m^2 i.v., Geometric Mean, N 5): 46900 ng·h/mL
AUC(0-t) ([4]; 12 mg/m2, AUC0-24, 12 mg/m^2 i.v., Mean, N 5): 47200 ng·h/mL
AUC(0-t) ([4]; 12 mg/m2, AUC0-24, 12 mg/m^2 i.v., Median, N 5): 45400 ng·h/mL
AUC(0-t) ([4]; 12 mg/m2, AUC0-24, 12 mg/m^2 i.v., Range, N 5): 42300 to 58600 ng·h/mL
AUC(0-t) ([4]; 12 mg/m2, AUClast, 12 mg/m^2 i.v., Geometric Mean, N 5): 85900 ng·h/mL
AUC(0-t) ([4]; 12 mg/m2, AUClast, 12 mg/m^2 i.v., Mean, N 5): 87600 ng·h/mL
AUC(0-t) ([4]; 12 mg/m2, AUClast, 12 mg/m^2 i.v., Median, N 5): 83500 ng·h/mL
AUC(0-t) ([4]; 12 mg/m2, AUClast, 12 mg/m^2 i.v., Range, N 5): 68700 to 123000 ng·h/mL
Cmax ([4]; 12 mg/m2, C max, 12 mg/m^2 i.v., Geometric Mean, N 5): 5100 ng/mL
Cmax ([4]; 12 mg/m2, C max, 12 mg/m^2 i.v., Mean, N 5): 5130 ng/mL
Cmax ([4]; 12 mg/m2, C max, 12 mg/m^2 i.v., Median, N 5): 4830 ng/mL
Cmax ([4]; 12 mg/m2, C max, 12 mg/m^2 i.v., Range, N 5): 4460 to 6010 ng/mL
clearance ([4]; 12 mg/m2, Cl, 12 mg/m^2 i.v., Geometric Mean, N 5): 3.45 mL/min
clearance ([4]; 12 mg/m2, Cl, 12 mg/m^2 i.v., Mean, N 5): 3.6 mL/min
clearance ([4]; 12 mg/m2, Cl, 12 mg/m^2 i.v., Median, N 5): 3.68 mL/min
clearance ([4]; 12 mg/m2, Cl, 12 mg/m^2 i.v., Range, N 5): 2.1 to 5.05 mL/min
Tmax ([4]; 12 mg/m2, T max, 12 mg/m^2 i.v., Geometric Mean, N 5): 1 h
Tmax ([4]; 12 mg/m2, T max, 12 mg/m^2 i.v., Mean, N 5): 1 h
Tmax ([4]; 12 mg/m2, T max, 12 mg/m^2 i.v., Median, N 5): 1 h
Tmax ([4]; 12 mg/m2, T max, 12 mg/m^2 i.v., Range, N 5): 1 h
Vd ([4]; 12 mg/m2, Vss, 12 mg/m^2 i.v., Geometric Mean, N 5): 7.59 L
Vd ([4]; 12 mg/m2, Vss, 12 mg/m^2 i.v., Mean, N 5): 7.62 L
Vd ([4]; 12 mg/m2, Vss, 12 mg/m^2 i.v., Median, N 5): 7.33 L
Vd ([4]; 12 mg/m2, Vss, 12 mg/m^2 i.v., Range, N 5): 6.99 to 9.06 L
